Values without a mark were called inactive. Active and inactive are the calls of the source.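 How the source made its calls: active means growth inhibition above a set limit, 3 SD over mean compound inhibition, in both replicates (cut at about 43% in these data); inconclusive means above the limit in only one replicate; inactive means at or below the limit in both replicates.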
Experiment: Restrictive medium S. cerevisiae growth inhibition, OD615, pilot screen of yeast lifespan reduction project, restrictive growth control (AID 706);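 further: modified DeaD lifespan yeast strain shifted to restrictive glucose medium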
Conditions: OD615, 48 h, at 10 µM, active compounds read high
Summary of the method: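 System: Engineered S. cerevisiae DeaD strain | Detection: OD615 | Buffer or medium: CSMM-D glucose medium | Doses: 10 µM compound, 0.25% DMSO | Timing: 4 h pre-growth plus 48 h compound exposure, 30 °C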

SMILES | growth inhibition
COc1ccc(C2C(C(=O)NCC3CCCO3)c3cc(OC)c(OC)cc3C(=O)N2C)cc1OC (stereo not given) | -13.4%
CC(=O)CCS(=O)(=O)c1ccc(C)c(C)c1 | -7.75%
CC1(C)NC(=O)N(CC(O)COc2ccc(N3C(=O)c4ccccc4C3=O)cc2)C1=O (stereo not given) | -3.49%
CCOc1ccc(N=Cc2c(O)cc(C)oc2=O)cc1 | 8.93%
O=C(Nc1ccccc1O)c1ccccc1O | 2.25%
c1ccc(CSc2nnc(-c3ccncc3)o2)cc1 | 9.8%
Cc1nccn1-c1c2c(c(C#N)c3nc4ccccc4n13)CCC2 | -2.89%
CCOC(=O)N1CCN(C(=O)C(C)(C)Oc2ccc(Cl)cc2)CC1 | -2.48%
Cc1c(NC(=O)Oc2ccccc2)sc(=S)n1C | 34.4%
CCO/C(C)=C1\C(=O)N(CC)c2ccccc21 | -5.21%
CCOC(=O)C1CCN(c2c(N3CCN(Cc4ccccc4)CC3)c(=O)c2=O)CC1 | -4.49%
Cn1c2c(c3ccccc31)CC/C2=N\O | 18.9%
CSC1=NCCN1C(=O)c1cccs1 | 11.1%
COC(=O)C1=C(C)Nc2ccc(C)cc2S1 | 29.2%
Cc1csc2nc(CNS(=O)(=O)c3ccc4c(c3)OCCO4)cn12 | -5.18%
COc1ccc(-c2cn3c(C)c(C(=O)NCc4ccc5c(c4)OCO5)sc3n2)cc1 | 7.5%
O=C(c1ccc(Br)o1)N1CCN=C1SCc1cccnc1 | -6.34%
O=C1CC(c2ccc(S(=O)(=O)NCc3ccncc3)cc2)CN1 (stereo not given) | -7.88%
COc1ccc(Cl)cc1Nc1cc(C)nc2nc(C)nn12 | -6.77%
COc1ccccc1NC(=O)CSc1nnc(-c2ccccn2)n1Cc1ccco1 | 13.1%

SMILES | growth inhibition
Cc1ccccc1NC(=O)CCN1CCN(Cc2ccccc2)CC1 | 3.58%
O=C(c1ccc(CN2CCOCC2)cc1)N1CCN(Cc2ccccc2)CC1 | -5.85%
CCCCCC(C)n1[nH]c(=O)c2c(C)cc(C)nc21 (stereo not given) | 17.6%
CN1CCN(Cc2nc3c(c(=O)n(C)c(=O)n3C)n2CCc2ccccc2)CC1 | -4.14%
O=C(COc1cccc2ccccc12)N1CCN(c2ccccc2)CC1 | -22%
CCC(C)NC(=O)C1CN(S(=O)(=O)c2ccccc2)CCN1S(=O)(=O)c1ccccc1 (stereo not given) | -6.21%
COc1cc(C2N(c3ccc(Cl)cc3)C(=O)C3CCCN32)cc(OC)c1OC (stereo not given) | -0.835%
CC1CN(c2ncnc3c2cnn3-c2ccc(Cl)cc2)CC(C)O1 (stereo not given) | -8.06%
Cn1c(C(=O)NCc2cccs2)cc2c(=O)n(C)c3ccccc3c21 | -1.79%
O=C1C2CCCN2C(c2ccc(Br)cc2)N1c1ccc(F)cc1 (stereo not given) | -3.76%
N=c1n(-c2ccccc2)c(O)cc(=O)n1-c1ccccc1 | 1.77%
Cc1ccccc1-c1ccc(Nc2ccc(C(=O)N3CCOCC3)cc2)nn1 | -5.71%
Cc1ccccc1CSc1nnc(-c2ccco2)n1Cc1ccco1 | 10.2%
CCN1CCN(CC(=O)Nc2ccc3c(c2)OCCO3)C(=O)C1=O | 10.1%
CCN(CC)S(=O)(=O)c1ccc(C(=O)OCC(=O)N2CCN(C(=O)c3ccco3)CC2)cc1 | -3.91%
CCCCNC(=O)CS(=O)Cc1nc(-c2cccs2)oc1C (stereo not given) | 21.5%
Cn1c(=O)c(C(=O)Nc2ncccn2)c(O)c2ccccc21 | 63.5% (active)
CCOc1cc(C2NC(=O)NC(O)(C(F)(F)F)C2C(=O)c2ccc(Cl)cc2)ccc1O (stereo not given) | -4.53%
CC(C)(CC(=O)O)Cc1nc(-c2ccc(Cl)cc2)no1 | 10.4%
COc1ccc(C2C(C#N)=C(N)Oc3n[nH]c(C)c32)cc1Cn1nnc2ccccc21 (stereo not given) | -0.6%

— PubChem BioAssay
